# LMPTP inh – blocks human LMPTP phosphatase; AID 651560; 360,000 tested, 0.22% active; P24666; recombinant LMPTP-A, OMFP fluorogenic substrate, fluorescence intensity; inhibition, % at 20 µM;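 active = compounds that cut the enzyme signal by at least half of the control window in the single-dose screen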
# Target sequence (P24666 whole entry, looked up): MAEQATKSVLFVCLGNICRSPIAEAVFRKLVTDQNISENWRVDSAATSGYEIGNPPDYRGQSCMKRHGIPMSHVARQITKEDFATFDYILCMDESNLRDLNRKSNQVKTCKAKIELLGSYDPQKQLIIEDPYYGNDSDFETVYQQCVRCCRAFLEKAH
#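 Buffer or medium: Bis-Tris pH 6.0, DTT, detergent; Assay system: LMPTP-A enzyme; Quantity: 0.625 nM enzyme; Detection: endpoint fluorescence intensity; Times: 50 min dark incubation at room temperature; Controls: substrate-only low control, DMSO enzyme-plus-substrate high control; Doses: single 20 µM dose; Read-out: percent inhibition versus substrate-only and uninhibited controls; Reagent: 400 µM OMFP.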
# Scp1 inh – blocks human Scp-1 phosphatase activity; Recombinant Scp1, phosphopeptide, malachite green phosphate absorbance; inhibition, % at 20 µM; 340,000 tested, 0.88% active;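 active = inhibition above about 50% at 20 µM, limit read from the data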
# Target sequence (Q9GZU7 76-261 limits assumed): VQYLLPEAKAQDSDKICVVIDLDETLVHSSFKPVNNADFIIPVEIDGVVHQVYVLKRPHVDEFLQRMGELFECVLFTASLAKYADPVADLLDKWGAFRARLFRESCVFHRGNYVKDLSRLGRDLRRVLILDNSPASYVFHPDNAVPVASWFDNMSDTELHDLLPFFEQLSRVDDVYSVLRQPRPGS
#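 Times: enzyme reaction 45 min at room temperature, colour 5 min, stabilisation 30 min. Material: SCP-1 catalytic fragment, aa 76-261. Medium: Acidic Tris acetate buffer with magnesium and detergent. Signal: colorimetric free-phosphate detection, absorbance 630 nm. Read-out basis: % inhibition of SCP-1 phosphate liberation. Reagent: Phosphorylated 17-residue peptide substrate.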
# SUMO1-SIM PPI – alters human SUMO1 binding to SIM partners. P63165. SUMO1 binding to a labelled peptide, TR-FRET, 1 h. inhibition, % at 20 µM. 360,000 tested, 0.33% active; in the data active = inhibition above about 37%
# Target sequence (P63165 whole entry, looked up): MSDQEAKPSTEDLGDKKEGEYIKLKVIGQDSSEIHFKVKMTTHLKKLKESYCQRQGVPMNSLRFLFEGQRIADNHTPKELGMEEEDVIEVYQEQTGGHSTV
# DNMT1 inh – inhibitors of human DNMT1 | 360,000 tested, 0.83% active | DNMT1 molecular beacon, Hinp1I cleavage, fluorescence | P26358 | AID 588458 | inhibition (reported as % activation of signal), % at 10 µM; in the data active = inhibition above about 50%
# NadD inh – inhibitors of Staphylococcus aureus NadD. purified NadD enzyme, colorimetric absorbance read-out. inhibition, % at 20 µM. 360,000 tested, 0.78% active; in the data active = inhibition above about 26%
# STEP inh – blocks human striatal-enriched tyrosine phosphatase; 360,000 tested, 0.25% active; inhibition, % at 20 µM; P54829; recombinant STEP, OMFP fluorogenic substrate, fluorescence;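 active = inhibition at 20 µM, scaled per plate between control wells, above about 37%, limit read from the data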
#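 Test system: STEP tyrosine phosphatase / Reagent: OMFP at 25 µM / Doses: 20 µM, 1% DMSO / Read-out: percent inhibition scaled to no-enzyme and uninhibited-enzyme controls, plate-pattern corrected / Detection: FITC-channel fluorescence of OMFP product / Medium: Bis-Tris buffer pH 6.0, 2.5 mM DTT, 0.005% Tween 20 / Schedule: 20 min at room temperature, dark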
# Hits are given with their value; i = inactive; nt = no result given; ! = not confirmed by another sample. Hits are enriched below; roughly 2.4% of the tested compounds scored in any of these assays.
SMILES,LMPTP inh,Scp1 inh,SUMO1-SIM PPI,DNMT1 inh,NadD inh,STEP inh
C/C(CC(=O)NCc1ccco1)=N\NC(=O)C(c1ccccc1)c1ccccc1,i,i,49,i,i,i
COc1cc(-c2cccs2)cc(=O)c2c(C)oc(C)c12,i,i,i,71,i,i
O=C(Nc1ccc2c(c1)OCCO2)c1ccc(Cl)cc1Cl,i,i,i,i,i,i
O=c1cc(CN2CCN(Cc3ccccc3)CC2)c2ccc(O)c(O)c2o1,55,i,i,i,i,i
C#CCOCCOCCOCCNc1nc(N2CCN(C(=O)[C@H](Cc3ccc(O)cc3)n3cc([C@@H](N)C(C)CC)nn3)CC2)nc(N2CCN(C(=O)[C@H](Cc3cc4ccccc4[nH]3)n3cc([C@@H](N)C(C)CC)nn3)CC2)n1 (some centres undefined),i,i,i,i,34,i
CCOc1cc(/C=C2\C(=O)N(c3ccc(C(N)=O)cc3)N=C2C)ccc1OC(=O)c1cccs1,i,i,75,i,i,i
Cc1cc(C)cc(OCC(=O)Nc2ccc(N3CCCC3)cc2)c1,i,i,i,65.2,56.5,i
CC(=O)Nc1c(C(=O)c2ccc(F)cc2)oc2ccccc12,i,i,i,i,i,i
Fc1cccc(Cc2c(-c3ccco3)nc3ccc(Br)cn23)c1,i,nt,i,50,i,i
COc1ccc(CCNC(=O)C2CC(=O)N(c3ccccc3)C2)cc1OC (centres undefined),i,i,i,i,i,i
Cc1cc(N2CCN(C(=O)Oc3ccc([N+](=O)[O-])cc3)CC2)c2ccccc2n1,50.5,nt,i,nt,i,nt
CCn1c(SCC(=O)Nc2oc(-c3ccccc3)c(-c3ccccc3)c2C#N)nnc1-c1cc(OC)cc(OC)c1,i,i,i,i,51.4,i
CCc1nnc(NC(=O)CSc2ncnc3c2oc2ccccc23)s1,i,i,65.5,i,i,i
COC(=O)c1cccc(-n2sc3ccccc3c2=O)c1,i,95,i,i,i,i
O=C(O)COc1ccccc1C(Nc1cccnc1)c1cc(Cl)c2cccnc2c1O (centres undefined),i,i,i,i,37,i
CSc1ccc(/C=N/NC(=O)c2cc(O)cc(O)c2)cc1,i,i,i,i,i,i
O=C(NCCN1CCCC1=O)C1CCC(=O)N(CCc2cccc(F)c2)C1 (centres undefined),i,i,44,i,i,i
O=C(Nc1ccccc1F)NC1CC1,i,i,56,i,i,i
COC(=O)C1=C(C(=O)OC)[C@@H]2Nc3ccccc3[C@@]23C[C@@H](C(=O)OC)N=C3N1,i,i,i,i,i,i
CN1CCN(C(=O)c2cc3c(s2)-c2ccccc2S(=O)(=O)C3)CC1,i,i,i,i,i,i
C/C(=N\NC(=S)Nc1cccc(C)c1)c1cccc(N)c1,i,i,i,i,i,i
Cc1ccc(S(=O)(=O)c2nnn3c2nc(NCCCN2CCCC2=O)c2ccccc23)cc1C,i,i,56,i,i,i
CC(=O)c1ccc(NC(=O)CSc2nc3nn(-c4ccccc4)c(=O)c-3c3n2CCCCC3)cc1,i,i,i,i,i,i
O=C(O)CCN1C(=O)/C(=C2\C(=O)N(Cc3ccccc3Cl)c3ccccc32)SC1=S,80,nt,i,89,i,98
O=C(N/N=C/c1ccc(F)cc1)c1ccc(Br)cc1,i,i,i,i,i,i
SMILES,LMPTP inh,Scp1 inh,SUMO1-SIM PPI,DNMT1 inh,NadD inh,STEP inh
Cc1cccc(C)c1NC(=O)C1(C)CSCC(=O)N1CC(F)(F)F (centres undefined),i,nt,i,nt,nt,nt
C/C(CC(=O)Nc1ccc(Cl)c(C(F)(F)F)c1)=N\NC(=O)c1cc2ccccc2cc1O,i,i,i,i,36,i
O=C1C(=C(I)I)c2ccccc2-c2ccccc21,i,i,36,115,i,i
O=C(Nc1ccc(S(=O)(=O)Nc2nccs2)cc1)C1CC(=O)N(c2ccc(Cl)cc2)C1 (centres undefined),i,i,i,i,i,i
Cc1cccc(-c2nc(NCCCN3CCOCC3)c3ccccc3n2)c1,67,i,i,i,i,i
COc1cc(/C=C2\SC(=Nc3ccc(Cl)c(C(=O)O)c3)NC2=O)c(Br)c(Br)c1O,i,53,i,i,70,i

# Assay outcomes as filed in PubChem.
